Series [1] concerns ZIKV. The series is described as follows: ZIKV production from SNB-19 cells, focus-forming unit assay on Vero cells. The series is classed as cell-based, Zika virus. The following applies: for concentrations suppressing production of infectious ZIKV particles: PRVABC59, MOI = 0.5, 24 hours post infection.
Series [2] has as its system ZIKV. The experiment in a line: ZIKV NS1 expression. It counts as cell-based, Zika virus. The following applies: SNB-19 cells; three strains; dose-dependent. The method in brief:
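SNB-19 cells were treated with titrated test compound 1 h before FSS-13025, PRVABC59 or MR766 (MOI 1) and harvested at 24 h for NS1 western blot. NS1/GAPDH bands were normalised to DMSO. Secreted NS1 in the medium after 24 h was measured by NS1 ELISA kit. n = 3 cultures; one-way ANOVA versus DMSO or the 0 μM group.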

The test system of series [3] is ZIKV. The experiment in a line: Intracellular ZIKV RNA levels. The following applies: read-out: IC50, intracellular ZIKV RNA levels. The series is classed as cell-based, Zika virus. The method in brief:
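SNB-19 cells, astrocytes or hNPCs (~3×10^5/well, 12-well) were treated with test compound 1 h before ZIKV (MOI 0.5–1) and harvested 24–48 h post-infection. Total RNA (500–1000 ng) was reverse-transcribed with random hexamers. SYBR qPCR used ZIKV NS1 primers, with GAPDH as the endogenous control. Fold change was calculated by ΔΔCT, normalised to control cells.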

Series [4] relates to ZIKV. The series is described as follows: Time-of-addition experiment in SNB-19 cells. It counts as cell-based, Zika virus. The following applies: PRVABC59, MOI = 1, 10 μg/ml anti-AXL antibody, 2 μM Niclosamide, 92 μM PHA-690509. The method in brief:
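SNB-19 cells received test compound or 10 μg/ml anti-AXL antibody either 1 h before or 4 h after PRVABC59 infection (MOI 1). NS1 was detected by western blot, and NS1/GAPDH band intensities were normalised to DMSO. n = 3 cultures; one-way ANOVA versus DMSO.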

For the next series, the system named is astrocytes. The experiment in a line: Astrocyte viability, compound toxicity. It counts as cell-based. The following applies: at levels lower than 3 μM. The method in brief:
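Cells were seeded in 96-well plates and, one day later, treated with test compound for 24–48 h without virus. Viability was then read with a CellTiter-Glo luminescent ATP substrate.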

In series [5] the test system is ZIKV. The series is described as follows: ZIKV infection and production in hNPCs and astrocytes. The series is classed as cell-based, Zika virus. The following applies: PRVABC59. The method in brief: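 Astrocytes were treated with test compound 1 h before PRVABC59 (MOI 0.5), fixed 24 h post-infection, and immunostained for ZIKV envelope protein with DAPI. Stained cells were counted. Virus released into culture supernatant was titrated as focus-forming units on Vero cells.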

The conditions of series [6]: ref WHO http://apps.who.int/medicinedocs/en/d/Jh2922e/3.1.3.html; cited from earlier work.
Series [7] concerns ZIKV-induced caspase-3 activity. The series is described as follows: Caspase-3/7 activity assay in ZIKV-infected SNB-19 cells. It counts as cell-based. The following applies: Homo sapiens, SNB-19, read-out: IC50, caspase activity. Put shortly:
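SNB-19 cells (250/well, PDL-coated 1536-well) were grown 16 h at 37 °C/5% CO2, given pin-transferred test compound for 30 min, then ZIKV at 2 FFU/cell for 6 h. Caspase-Glo 3/7 reagent was added for 30 min at room temperature and luminescence read. Uninfected cells were 0% and infected cells 100%. Confirmation used 11-point 1:3 dilutions, n = 3, and IC50 came from curve fits.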

For another series, the system named is SNB-19 cells. The experiment in a line: ATP content cell viability assay in ZIKV-infected SNB-19 cells. The following applies: Homo sapiens, SNB-19, read-out: IC50, cell viability. It counts as cell-based.
The subject of another series is forebrain-specific hNPCs. The series is classed as cell-based, human. Put shortly: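 Forebrain hNPCs were derived from iPSCs via embryoid bodies, rosettes and neurospheres. Monolayers were exposed to ZIKV FSS-13025 (MOI 0.04–0.08) ± test compound and immunostained 72 h later for ZIKV envelope, cleaved caspase-3 and DAPI; %Cas3+/DAPI cells, mean ± s.e.m., n = 3 cultures, one-way ANOVA. C1–2 iPSC forebrain organoids: exposed on day 18 for 24 h, fresh medium 9 more days, then fixed and immunostained.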

The conditions of series [8]: oral delivery, BID, × 4 days; cited from earlier work.
For another series, the system named is activated caspases. The following applies: cited from earlier work.
The conditions of series [9]: cited from earlier work.
In series [10] the test system is hNPC. The series is described as follows: hNPC proliferation after ZIKV infection with compound treatment. The series is classed as cell-based, human. The following applies: ZIKV-infected hNPCs.
For series [11], the system named is hNPC. The series is described as follows: hNPC proliferation in brain organoids, compound alone without ZIKV. The series is classed as cell-based, human. The following applies: PHA-690509 1 μM, Seliciclib 5 μM.
The subject of series [12] is ZIKV. The experiment in a line: ZIKV production from iPSC-derived human astrocytes, FFU assay. The series is classed as cell-based, Zika virus. The following applies: read-out: IC50, ZIKV production upon infection of human astrocytes; PRVABC59.

The structures appear in SMILES notation. “And” between values parts separate entries of the source, which are not always exact repeats. Identical values can stand only once.

For `CC(C)c1nn(-c2c(Cl)cccc2Cl)c2nc(Cc3ccc(OCCO)cc3)[nH]c(=O)c12` [RGB-286147], the 50% inhibitory concentration (IC50) with ZIKV [1] (read-out: IC50, ZIKV production) turned out to be 27 nM.
With `O=C(Nc1ccc([N+](=O)[O-])cc1Cl)c1cc(Cl)ccc1O` [Niclosamide], the “inhibition of ZIKV as measured by NS1 expression” value in the series on ZIKV [2] is reported as “inhibited all three strains of ZIKV”. The 50% inhibitory concentration (IC50) with ZIKV [3] (Zika virus) came out at 370 nM. In the series with ZIKV [1], the “concentrations suppressing production of infectious ZIKV particles” value is given as “sub-micromolar concentrations”. Further, the “inhibition of ZIKV infection by time of addition” value in the series on ZIKV [4] is “effectively inhibited ZIKV infection when added either 1 hour before or 4 hours after virus inoculation”. Moreover, in the series with astrocytes, the “toxicity, astrocyte viability” value was “minimal toxicity”. Besides, the “ZIKV infection and production in hNPCs and astrocytes” value in the series on ZIKV [5] is “inhibited ZIKV infection and production”. In addition, the “mutagenic, teratogenic or embryotoxic potential” value in series [6] was “not been shown to be mutagenic, teratogenic or embryotoxic”.
As to `C[C@H](NC(=O)C(=O)Nc1ccccc1C(C)(C)C)C(=O)N[C@@H](CC(=O)O)C(=O)COc1c(F)c(F)cc(F)c1F` [Emricasan], the IC50 in [7] fell in the range of 130 to 900 nM. The IC50 with SNB-19 cells lay in the range of 130 to 900 nM. The “suppression of ZIKV replication (ZIKV antigen)” value with forebrain-specific hNPCs (2D and 3D cultures) is given as “does not suppress ZIKV replication”. In addition, the “number of active (cleaved) caspase-3-expressing forebrain-specific hNPCs” value in the series with forebrain-specific hNPCs (infected by FSS13025, monolayer and 3D organoid cultures) was “reduced”. Further, in series [8], the “maximum concentration in human blood” value was 2.36 μg/ml and 4.15 μM; the “overall concentration in human blood” value was 1.90 μg/ml and 3.35 μM. Moreover, the “activity against activated caspases in vitro” value with activated caspases is recorded as “sub-to nano-molar activity”. Besides, the “tolerability in human trials” value in series [9] is reported as “well tolerated in human trials without significant adverse events”.
As to `CC[C@H](CO)Nc1nc(NCc2ccccc2)c2ncn(C(C)C)c2n1` [Seliciclib], the “rescue of ZIKV-induced reduction in hNPC proliferation” value in the series on hNPC [10] is listed as “partially rescued”. Also, the “effect of treatment alone on hNPC proliferation in brain organoids” value in the series with hNPC [11] is “minimal effect”.
For the molecule `CC(=O)Nc1ccc([C@H](C)C(=O)Nc2ncc(C(C)C)s2)cc1` [PHA-690509], the “inhibition of ZIKV as measured by NS1 expression” value with ZIKV [2] was “inhibited all three strains of ZIKV”. The IC50 was 1720 nM with ZIKV [3] and about 200 nM in the series with ZIKV [12]. Further, the “concentrations suppressing production of infectious ZIKV particles” value in the series on ZIKV [1] is on record as “sub-micromolar concentrations”. Moreover, the “inhibition of ZIKV infection by time of addition” value in the series on ZIKV [4] was “effectively inhibited ZIKV infection when added either 1 hour before or 4 hours after virus inoculation”. For the same molecule, in the series with astrocytes, the “toxicity, astrocyte viability” value is given as “minimal toxicity”. Moreover, the “rescue of ZIKV-induced reduction in hNPC proliferation” value in the series with hNPC [10] is listed as “partially rescued”. Further, the “ZIKV infection and production in hNPCs and astrocytes” value in the series on ZIKV [5] is “inhibited ZIKV infection and production”.

The values above are taken from PMC5386783 (Nature medicine, 2016).
